4 compounds from ChEMBL document CHEMBL3576843, “Neopetrocyclamines A and B, polycyclic diamine alkaloids from the sponge Neopetrosia cf exigua” (2015) can be followed below.

Holding throughout (format): functional
In assay [1] the test system is A498. The experiment in a line: Cytotoxicity against human A498 cells after 48 hrs by XTT assay. Particulars: A498, 48 h. In short, it runs like this:
(§1)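 Cells seeded at 5000/well in medium lacking phenol red and antibiotics, allowed 60 min to attach, then compound dilutions or DMSO solvent control added. Incubated 48 h with compound; viability measured by XTT proliferation assay per kit protocol; growth inhibition expressed as GI50.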
For orientation: Tetrazolium dyes change colour on reduction, which living cells bring about.

The test system of assay [2] is SF-295. In words: Cytotoxicity against human SF295 cells after 48 hrs by XTT assay. Particulars: SF-295, 48 h. The gist of the method:
as §1

Assay [3] deals with UO-31. The experiment in a line: Cytotoxicity against human UO31 cells after 48 hrs by XTT assay. Particulars: UO-31, 48 h. In short, it runs like this: as §1

Where only a bound is given, the exact number is not on record here.

The term GI50 denotes the concentration giving 50% growth inhibition. Read a high GI50 as less potent growth inhibition. Turning to `C1=C[C@H]2/C=C/CCCCC/C=C\CCN3C=[N+](CCC3)C[C@H]2[C@@H]2CCCC[C@@H]12`, the concentration for 50% growth inhibition (GI50) in assay [1], in assay [2] and in assay [3] was > 20 µM each time.

For the compound `C1=C/[C@H]2[C@@H]3CCCC[C@H]3C[C@H]2NCCCN[C@@H]2C[C@@H]3CCCC[C@H]3[C@@H]2/C=C/1`, the 50% growth inhibitory concentration (GI50) in assay [1] stood at 2.9 µM; in assay [2], 0.8 µM; in assay [3], 3 µM.

`C1=C/[C@H]2[C@@H]3CCCC[C@H]3C[C@@H]2NCCCN[C@@H]2C[C@@H]3CCCC[C@H]3[C@@H]2/C=C/1` [HALICLONADIAMINE]: the concentration for 50% growth inhibition (GI50) worked out at 5.9 µM in assay [1], 6.3 µM in assay [2] and 8 µM in assay [3].

On to `C1=C[C@H]2/C=C/CCCCC/C=C\CCNCCCNC[C@H]2[C@@H]2CCCC[C@@H]12`, for which the 50% growth inhibitory concentration (GI50) in assay [1], in assay [2] and in assay [3] was > 20 µM each time.
